The record followed here is ChEMBL document CHEMBL1154198, “Chemical genetics of Plasmodium falciparum” (Nature, 2010).

For series [1], the system named is Plasmodium falciparum. The series can be described thus: ST_JUDE: Cytotoxicity against Plasmodium falciparum 3D7. It counts as functional, organism-based. Summed up: (§1)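 Asexual P. falciparum grown in human erythrocytes, exposed to compounds for 72 h, and growth read as the DNA quantity in treated versus control cultures. Dose-response run at 12 concentrations from 10 μM to 5 nM.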

Series [2] can be described thus: ST_JUDE: Cytotoxicity using luciferase to measure ATP as an indicator of the viability of human Burkitt''s lymphoma lymphoblast cells (Raji). It counts as toxicity, cell-based.
The test system of series [3] is Plasmodium falciparum. The series can be described thus: ST_JUDE: Cytotoxicity against Plasmodium falciparum Dd2. It counts as functional, organism-based.
Series [4] concerns Leishmania major. The series can be described thus: ST_JUDE: Cytotoxicity using Alamar Blue to measure viability of Leishmania major. It counts as functional, organism-based. In a few lines: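 L. major promastigotes; drug susceptibility read with Alamar Blue.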
For series [5], the system named is Plasmodium falciparum. The series can be described thus: ST_JUDE: Cytotoxicity against Plasmodium falciparum V1/S. It counts as functional, organism-based.
The nature of series [6]: ST_JUDE: Cytotoxicity using luciferase to measure ATP as an indicator of the viability of human epithelial embryonic kidney cells (HEK293). It counts as toxicity, cell-based.
For series [7], the system named is Plasmodium falciparum. Put plainly: ST_JUDE: Cytotoxicity against Plasmodium falciparum W2. It counts as functional, organism-based.
Series [8] relates to Plasmodium falciparum. The series can be described thus: ST_JUDE: Cytotoxicity against Plasmodium falciparum K1. It counts as functional, organism-based. In a few lines: as §1
Series [9] concerns Plasmodium falciparum. The series can be described thus: ST_JUDE: Cytotoxicity against Plasmodium falciparum SB-A6. It counts as functional, organism-based.
Series [10] is described as follows: ST_JUDE: Cytotoxicity using luciferase to measure ATP as an indicator of the viability of human foreskin fibroblast cells (BJ). It counts as toxicity, cell-based.
The test system of series [11] is Plasmodium falciparum. The series can be described thus: ST_JUDE: Cytotoxicity against Plasmodium falciparum D10 transfected with yeast DHOD. It counts as functional, organism-based.
Series [12] relates to Plasmodium falciparum. The series can be described thus: ST_JUDE: Plasmodium falciparum K1 EC50 (uM) as measured by SYBR green dye. It counts as functional, organism-based.
Series [13] can be described thus: ST_JUDE: Cytotoxicity using luciferase to measure ATP as an indicator of the viability of human epithelial hepatocellular carcinoma cells (HepG2). It counts as toxicity, cell-based.
Series [14] deals with Plasmodium falciparum. The series can be described thus: ST_JUDE: Plasmodium falciparum 3D7 EC50 (uM) as measured by SYBR green dye. It counts as functional, organism-based.
In series [15] the test system is Trypanosoma brucei. Put plainly: ST_JUDE: Cytotoxicity using luciferase to measure ATP as an indicator of the viability of Trypanosoma brucei. It counts as functional, organism-based.
The subject of series [16] is Toxoplasma gondii. Put plainly: ST_JUDE: Growth inhibition of to Toxoplasma gondii, in human U-2OS cells, as measured by luciferase. It counts as functional, organism-based. As to conditions: RH, U2OS. In a few lines:
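T. gondii parasites engineered to express luciferase; drug sensitivity read by luminescence.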

Structures are written as SMILES.

`CC(C)(C)C(=O)N1CCN(c2ccc([N+](=O)[O-])c(NC3CC3)c2)CC1`: the EC50 is 1240 nM in series [1]; over 43400 nM in [2]; 1050 nM in [3]; over 18600 nM in [4]; 1150 nM in series [5]; over 43400 nM in series [6]. The EC50 in [7] is 480 nM; in series [8], 1070 nM; in series [9], 1240 nM; in series [10] it was over 43400 nM; in series [11], 1360 nM; in series [12] it was 642 nM. Also, the EC50 in series [13] is over 43400 nM; in series [14], 670 nM; in [15], 21300 nM; in series [16] it was over 23800 nM.
`CCN1CCN(Cc2c(O)ccc3c(=O)c(Oc4ccccc4C(C)C)c(C(F)(F)F)oc23)CC1`: the EC50 is 223 nM in series [1]; over 23300 nM in series [2]; 523 nM in series [3]; over 9980 nM in [4]; 102 nM in [5]; over 23300 nM in series [6]. In addition, the half-maximal effective concentration (EC50) in [7] was 41.8 nM; in series [8], 69.6 nM; in [9], 335 nM; in [10], over 23300 nM; in [11], 247 nM; in [12] it was 59.2 nM. Besides, the EC50 in series [13] is over 23300 nM; in series [14] it was 226 nM; in series [15] it was over 22400 nM; in [16] it was over 12800 nM.
For `CCn1nc(-c2ccc(C(F)(F)F)cc2)nc2c(=O)n(C)c(=O)nc1-2`, the EC50 in series [1] was 402 nM; in [2], over 50100 nM; in series [3], 4550 nM; in series [4] it was over 21400 nM; in series [5], 225 nM; in series [6], over 50100 nM. Moreover, the half-maximal effective concentration (EC50) is 90.4 nM in series [7]; 246 nM in [8]; 1300 nM in [9]; over 50100 nM in series [10]; 613 nM in series [11]; 1370 nM in series [12]. Further, the EC50 was 2870 nM in [13], 779 nM in [14], over 48000 nM in [15] and over 27400 nM in series [16].
In the case of `Cn1c(=O)c2c(-c3ccc(C(C)(C)C)cc3)n(-c3cc(Cl)ccc3O)cc2n(C)c1=O`, the EC50 in [1] was over 10200 nM; in [2], over 39500 nM; in series [3], 1270 nM; in [4], over 16900 nM; in series [5], 988 nM; in [6], over 39500 nM. In addition, the EC50 in series [7] was 780 nM; in [8], over 10200 nM; in series [9], 976 nM; in series [10], over 39500 nM; in series [11], 982 nM; in [12], 1220 nM. The EC50 in [13] is over 39500 nM; in [14] it was 1140 nM; in [15], 6750 nM; in series [16], over 21700 nM.
As for `O=C1C(Nc2ccc(Br)cc2)=C(n2nnc3ccccc32)C(=O)c2ccccc21`, the concentration giving a half-maximal response (EC50) in [1] was 60.2 nM; in series [2], over 24800 nM; in series [3], 590 nM; in series [4] it was over 10600 nM; in [5], 32.6 nM; in series [6] it was over 24800 nM. Also, the EC50 in series [7] was over 6370 nM; in series [8], 24.5 nM; in series [9], 80.1 nM; in series [10], over 24800 nM; in series [11], 59.3 nM; in series [12], 21.6 nM. The EC50 is over 24800 nM in series [13], 28.2 nM in series [14], 1310 nM in [15] and over 13600 nM in [16].
As for `Oc1ccc(Br)cc1CN1CCN(Cc2ccccc2F)CC1`, the 50% effective concentration (EC50) in series [1] was 2060 nM; in [2] it was over 36100 nM; in series [3], 1790 nM; in [4], over 15500 nM; in [5], 936 nM; in series [6], over 36100 nM. Moreover, the EC50 is 1610 nM in [7]; 745 nM in series [8]; 2770 nM in series [9]; over 36100 nM in [10]; 3660 nM in series [11]; 334 nM in series [12]. Also, the 50% effective concentration (EC50) was over 36100 nM in series [13], 719 nM in series [14], 27200 nM in series [15] and over 19800 nM in [16].
As for `CC(C)(C)c1ccc(S(=O)(=O)NC2=C/C(=N\c3ccc(O)cc3)C(=O)c3ccccc32)cc1`, the concentration for a half-maximal effect (EC50) is 600 nM in series [1]; 4070 nM in series [2]; 1030 nM in series [3]; over 14000 nM in [4]; 687 nM in [5]; 7990 nM in series [6]. Besides, the concentration for a half-maximal effect (EC50) in series [7] was 385 nM; in series [8], 326 nM; in series [9] it was 304 nM; in [10] it was 4620 nM; in [11], 244 nM; in series [12] it was 579 nM. Further, the EC50 in series [13] is 2180 nM; in series [14], 1080 nM; in [15], 669 nM; in series [16], over 18000 nM.
With `COc1ccccc1C1CC2=NC(C)=C(C(=O)OC(C)C)C(c3ccc(Cl)cc3)C2=C(O)C1` (stereo not drawn), the concentration for a half-maximal effect (EC50) in series [1] was 1010 nM; in [2] it was over 29900 nM; in [3], 1100 nM; in series [4] it was over 12800 nM; in series [5], 846 nM; in series [6] it was over 29900 nM. In addition, the EC50 was over 7680 nM in series [7]; 641 nM in [8]; 753 nM in series [9]; over 29900 nM in series [10]; 780 nM in series [11]; 688 nM in series [12]. Also, the EC50 was over 29900 nM in [13], 1280 nM in series [14], 680 nM in series [15] and over 16400 nM in series [16].
Turning to `CCOC(=O)C1(Cc2cccc(C(F)(F)F)c2)CCN(Cc2ccccc2O)CC1`, the EC50 in series [1] was 1330 nM; in series [2], over 41300 nM; in series [3], 345 nM; in series [4], over 17700 nM; in series [5] it was 486 nM; in series [6] it was over 41300 nM. Also, the EC50 was 726 nM in series [7]; 368 nM in series [8]; 858 nM in [9]; over 41300 nM in series [10]; 743 nM in series [11]; 57.6 nM in series [12]. For the same molecule, the EC50 is over 41300 nM in series [13], 389 nM in series [14], 11700 nM in series [15] and over 22600 nM in series [16].
As to `CCOc1ccc(Nc2nc(NCc3ccccc3)c3ccccc3n2)cc1`, the half-maximal effective concentration (EC50) in series [1] turned out to be 1140 nM; in [2], 8220 nM; in [3] it was 651 nM; in [4] it was 8.8 nM; in series [5] it was 1070 nM; in series [6], 8670 nM. Moreover, the concentration for a half-maximal effect (EC50) in [7] is over 10200 nM; in [8], 1440 nM; in series [9], 305 nM; in [10], 8410 nM; in series [11], 1070 nM; in series [12], 1540 nM. Besides, the EC50 in series [13] was 4770 nM; in series [14] it was 1150 nM; in series [15] it was 5620 nM; in series [16], over 21700 nM.
In the case of `Cc1ccc(C)c(N2CCN(Cc3cc(Br)ccc3O)CC2)c1`, the concentration giving a half-maximal response (EC50) in series [1] was 532 nM; in series [2], over 35600 nM; in series [3], 427 nM; in [4], over 15300 nM; in [5], 297 nM; in series [6], over 35600 nM. Moreover, the EC50 in [7] is 571 nM; in [8], 206 nM; in series [9] it was 716 nM; in series [10], over 35600 nM; in [11] it was 579 nM; in series [12], 178 nM. The EC50 was over 35600 nM in series [13], 395 nM in series [14], 28300 nM in [15] and over 19500 nM in series [16].
As to `CN1/C(=C/c2cccc[n+]2C)Sc2ccccc21`, the half-maximal effective concentration (EC50) is 567 nM in series [1]; 4050 nM in series [2]; 771 nM in [3]; 108 nM in [4]; 503 nM in series [5]; over 28300 nM in series [6]. For the same molecule, the concentration for a half-maximal effect (EC50) was 495 nM in [7]; 605 nM in series [8]; 681 nM in [9]; over 28300 nM in series [10]; 879 nM in [11]; 389 nM in series [12]. Moreover, the half-maximal effective concentration (EC50) in series [13] is over 28300 nM; in [14], 540 nM; in series [15] it was 3950 nM; in [16] it was over 15500 nM.
Consider `COc1ccc(NC(=O)C2c3ccccc3C(=O)N(CC(C)C)C2c2cccs2)cc1` (stereo not drawn), for which the concentration for a half-maximal effect (EC50) in series [1] was 217 nM; in series [2], over 47700 nM; in [3], 255 nM; in [4], over 20400 nM; in series [5], 416 nM; in [6], over 47700 nM. Further, the concentration for a half-maximal effect (EC50) was over 12300 nM in series [7]; 196 nM in [8]; 370 nM in [9]; over 47700 nM in series [10]; 329 nM in [11]; 120 nM in [12]. In addition, the EC50 in series [13] was over 47700 nM; in series [14] it was 102 nM; in series [15] it was 7550 nM; in series [16] it was over 26100 nM.
